Experimental data from ChEMBL document CHEMBL1145126, “Novel derivatives of benzo[b]thieno[2,3-c]quinolones: synthesis, photochemical synthesis, and antitumor evaluation” (J Med Chem, 2003).

Legend:
[1] = system: HBL; test: In vitro inhibitory effect on growth of human HBL tumor cell line; type: functional, cell-based
[2] = system: MCF7; test: In vitro inhibitory effect on growth of human MCF-7 tumor cell line; type: functional, cell-based
[3] = system: Caco-2; test: In vitro inhibitory effect on growth of human CaCo-2 tumor cell line; type: functional, cell-based
[4] = system: HeLa; test: In vitro inhibitory effect on growth of human HeLa tumor cell line; type: functional, cell-based
[5] = system: WI-38; test: In vitro inhibitory effect on growth of human normal WI-38 cell line; type: functional, cell-based
[6] = system: HEp-2; test: In vitro inhibitory effect on growth of human Hep-2 tumor cell line; type: functional, cell-based
[7] = system: MIA PaCa-2; test: In vitro inhibitory effect on growth of human MIAPaCa-2 tumor cell line; type: functional, cell-based
[8] = system: ME67.3; test: In vitro inhibitory effect on growth of human ME 67.3 tumor cell line; type: functional, cell-based
[9] = system: HBL; test: Effect on adhesion of Melanoma cell line (HBL) at 5*10e-6 M at 3h incubation time; type: functional, Homo sapiens
Summary of the method: (§1)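 HBL melanoma cells exposed to compound at the stated concentration and time; cells still attached to the plastic substratum quantified by MTT test. Result given as ratio (%) of treated to control cells; one of three parallel experiments reported.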

[10] = system: HBL; test: Effect on adhesion of Melanoma cell line (HBL) at 5*10e-6 M at 1 hr incubation time; type: functional, Homo sapiens; summary of the method: as §1
[11] = system: Melanoma cell; test: Percentage of apoptotic cells after treatment of Melanoma cells with 5*10e-6 M compound for 5 hr; type: functional, Homo sapiens
Summary of the method: (§2)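 HBL melanoma cells seeded at 2 × 10^5 cells/mL, exposed after 48 h to compound for 5 h, then washed in PBS and stained with Annexin-V-FLUOS for 15 min at ambient temperature. Scored by fluorescence microscopy as apoptotic (green) cells over total cells.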

[12] = system: HBL; test: Effect on adhesion of Melanoma cell line (HBL) at 5*10e-6 M at 24 hr incubation time; type: functional, Homo sapiens; summary of the method: as §1
[13] = system: Melanoma cell; test: Percentage of apoptotic cells after treatment of Melanoma cells with 1*10e-5 M compound for 5 hr; type: functional, Homo sapiens; summary of the method: as §2
[14] = system: HBL; test: Effect on adhesion of Melanoma cell line (HBL) at 10*10e-5 M at 2 hr incubation time; type: functional, Homo sapiens; summary of the method: as §1
[15] = system: HBL; test: Effect on adhesion of Melanoma cell line (HBL) at 10*10e-5 M at 24 hr incubation time; type: functional, Homo sapiens; summary of the method: as §1
[16] = system: HBL; test: Effect on adhesion of Melanoma cell line (HBL) at 10*10e-5 M at 1 hr incubation time; type: functional, Homo sapiens; summary of the method: as §1
[17] = system: HBL; test: Effect on adhesion of Melanoma cell line (HBL) at 10*10e-5 M at 3h incubation time; type: functional, Homo sapiens; summary of the method: as §1
[18] = system: HBL; test: Effect on adhesion of Melanoma cell line (HBL) at 5*10e-6 M at 2 hr incubation time; type: functional, Homo sapiens; summary of the method: as §1
[19] = system: ME67.1; test: In vitro inhibitory effect on growth of human ME 67.1 tumor cell line; type: functional, cell-based
[20] = system: Melanoma cell; test: Percentage of apoptotic cells after treatment of Melanoma cells with 1*10e-6 M compound for 5 hr; type: functional, Homo sapiens; summary of the method: as §2

Compound | IC50 [1] | IC50 [2] | IC50 [3] | IC50 [4] | IC50 [5] | IC50 [6] | IC50 [7] | IC50 [8] | Ratio [9] | Ratio [10] | Apoptotic cell [11] | Ratio [12] | Apoptotic cell [13] | Ratio [14] | Ratio [15] | Ratio [16] | Ratio [17] | Ratio [18] | IC50 [19] | Apoptotic cell [20]
Cc1ccc2c(c1)sc1c(=O)n(CCCN(C)C)c3ccccc3c12 | 1100 nM | 4500 nM | 1700 nM | 1000 nM | 2450 nM | 3630 nM | 1100 nM |  |  |  |  |  |  |  |  |  |  |  |  | 
CN(C)CCCn1c(=O)c2sc3cc(F)ccc3c2c2ccccc21 | 3980 nM | 4600 nM | 980 nM | 650 nM | 2900 nM | 3160 nM | 2500 nM |  |  |  |  |  |  |  |  |  |  |  |  | 
CN(C)CCCn1c(=O)c2sc3cc(C(=O)Nc4ccccc4)ccc3c2c2ccccc21 | 10 nM | 2630 nM | 490 nM | 2800 nM | 2300 nM | 1770 nM | 1000 nM | 190 nM | 95% | 90% | 29% | 62% | 35% | 87% | 28% | 87% | 81% | 98% | 790 nM | 9%
CN(C)CCCNC(=O)c1ccc2c(c1)sc1c(O)nc3ccccc3c12 | 1000 nM | 10000 nM | 3800 nM | 6300 nM | 4400 nM | 6600 nM | 6600 nM |  |  |  |  |  |  |  |  |  |  |  |  | 
COC(=O)c1ccc2c(c1)sc1c(=O)n(CCCN(C)C)c3ccccc3c12 | 350 nM | 590 nM | 470 nM | 1300 nM | 1600 nM | 650 nM | 1000 nM |  |  |  |  |  |  |  |  |  |  |  |  | 
CN(C)CCCn1c(=O)c2sc3ccccc3c2c2ccccc21 | 580 nM | 4270 nM | 620 nM | 2500 nM | 4500 nM | 3630 nM | 1400 nM |  |  |  |  |  |  |  |  |  |  |  |  | 
COc1ccc2c(c1)sc1c(=O)n(CCCN(C)C)c3ccccc3c12 | 1580 nM | 2200 nM | 470 nM | 850 nM | 2300 nM | 2960 nM | 510 nM |  |  |  |  |  |  |  |  |  |  |  |  | 
CN(C)CCCn1c(=O)c2sc3cc([N+](=O)[O-])ccc3c2c2ccccc21 | 1200 nM | 5800 nM | 790 nM | 1000 nM | 2400 nM | 3540 nM | 1250 nM |  |  |  |  |  |  |  |  |  |  |  |  | 
CN(C)CCCN(C(=O)c1ccc2c(c1)sc1c(O)nc3ccccc3c12)c1ccccc1 | 670 nM | 19500 nM | 4790 nM | 34700 nM | 10000 nM | 3160 nM | 4790 nM |  |  |  |  |  |  |  |  |  |  |  |  | 
